The text below walks through data of ChEMBL document CHEMBL5108040, “N-1,2,3-Triazole-isatin derivatives: anti-proliferation effects and target identification in solid tumour cell lines” (RSC Med Chem, 2022).

pIC50: −log10 of the molar value. Activity calls are given as the source filed them. No cut-off for these calls is given here. Where only a bound is given, the exact number is not on record here.

The term pIC50 denotes the negative decadic logarithm of the IC50, by convention in mol/L. Usually IC50 stands for the concentration needed to halve the response being measured.

For data set [1], the system named is MDA-MB-231. The data set can be described thus: Antiproliferative activity against human MDA-MB-231 cells assessed as inhibition of cell growth incubated for 72 hrs by MTT assay. Format: functional, cell-based. To be noted: MDA-MB-231, 72 h. The method, boiled down: (§1)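 MTT assay in human tumour lines SW480 (colon), A549 (lung adenocarcinoma), MCF7 and MDA-MB-231 (breast), in non-tumorigenic breast MCF10A, and in human embryonic kidney Hek293 as non-tumour reference. Compounds tested at several concentrations for 72 h; IC50 derived from dose-response and given as mean ± error. Cisplatin as reference.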
A general note: Tetrazolium assays rely on reduction of a dye to a coloured formazan, in cell work by metabolically active cells.

For data set [2], the system named is MCF7. The data set is described as follows: Antiproliferative activity against human MCF7 cells assessed as inhibition of cell growth incubated for 72 hrs by MTT assay. The format is functional, cell-based. To be noted: MCF7, 72 h. The method, boiled down:
as §1

Another data set has as its system SW480. The data set is described as follows: Antiproliferative activity against human SW480 cells assessed as inhibition of cell growth incubated for 72 hrs by MTT assay. The note with it: SW480, 72 h. The format is functional, cell-based. The method, boiled down: as §1
The test system of the next data set is A549. The data set can be described thus: Antiproliferative activity against human A549 cells assessed as inhibition of cell growth incubated for 72 hrs by MTT assay. The format is functional, cell-based. The note with it: A549, 72 h. The method, boiled down:
as §1

A short description of data set [3]: Cytotoxicity against HEK293 cells assessed as inhibition of cell growth incubated for 72 hrs by MTT assay. The format is toxicity, cell-based. The note with it: human. The method, boiled down:
as §1

The test system of data set [4] is MCF-10A. The data set can be described thus: Antiproliferative activity against human MCF-10A cells assessed as inhibition of cell growth incubated for 72 hrs by MTT assay. The format is functional, cell-based. A digest of the protocol: as §1
Data set [5] is described as follows: Antiproliferative activity against human SW182 cells assessed as inhibition of cell growth at 2.5 to 2 mM incubated for 24 hrs by MTT assay relative to control. The format is functional. Further details: scale not given: the % may be the effect or the level left. To be noted: dose 2.5-2 mM, at 2 to 2.5 mM.
The nature of data set [6]: Antiproliferative activity against human H199 cells assessed as inhibition of cell growth at 2.5 to 2 mM incubated for 24 hrs by MTT assay relative to control. The format is functional. Further details: scale not given: the % may be the effect or the level left. To be noted: dose 2.5-2 mM, at 2 to 2.5 mM.
Data set [7] has as its system MDA-MB-231. The data set is described as follows: Downregulation of EP300 gene expression in human MDA-MB-231 cells at IC50 concentration incubated for 72 hrs by RT-PCR analysis. The format is functional, cell-based.
For data set [8], the system named is MCF7. The data set can be described thus: Downregulation of EP300 gene expression in human MCF7 cells at IC50 concentration incubated for 72 hrs by RT-PCR analysis. The format is functional, cell-based.
Data set [9] relates to MCF-10A. The data set can be described thus: Downregulation of LYPLA2 gene expression in human MCF-10A cells at IC50 concentration incubated for 72 hrs by RT-PCR analysis. Format: functional, cell-based. The method, boiled down: (§2)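 mRNA levels measured by qPCR in MCF7, MDA-MB-231 and MCF10A breast cells after compound treatment, against DMSO-treated vehicle control. LYPLA2 expression given as a ratio to GAPDH. Statistics by Brown-Forsythe and Welch ANOVA with Dunnett T3 correction; p < 0.05 and p < 0.01 marked.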

Data set [10] relates to MDA-MB-231. The data set can be described thus: Downregulation of LYPLA2 gene expression in human MDA-MB-231 cells at IC50 concentration incubated for 72 hrs by RT-PCR analysis. The format is functional, cell-based. The method, boiled down: as §2
In data set [11] the test system is MCF7. The data set can be described thus: Downregulation of LYPLA2 gene expression in human MCF7 cells at IC50 concentration incubated for 72 hrs by RT-PCR analysis. The format is functional, cell-based. A digest of the protocol:
as §2

Take `O=C1N(Cc2cn(Cc3ccccc3)nn2)c2ccc(Br)cc2[C@@]1(O)c1ccccc1`: the pIC50 was 5.79 in the data set with MDA-MB-231 [1]; 5.69 with MCF7 [2]; 4.72 in the data set with SW480; 4.53 in the data set on A549; 5.96 with MCF-10A [4]. Moreover, in [3], the IC50 at 72 h was found to be 87.3 µM.

With `COc1ccc([C@@]2(O)C(=O)N(Cc3cn(Cc4ccccc4)nn3)c3ccccc32)cc1`, the pIC50 in the data set with SW480 was 4.44; in the data set with A549, 4.02. Further, the IC50 at 72 h in [3] was found to be 38 µM.

With `Cc1ccc([C@]2(O)C(=O)N(Cc3cn(Cc4ccccc4)nn3)c3ccccc32)cc1`, the pIC50 in the data set on SW480 and with A549 was less than 4.00 in each case. Further, in data set [3], the IC50 at 72 h was greater than 100 µM.

As to `O=C(Cn1cc(CN2C(=O)C(=O)c3ccccc32)nn1)Nc1nc2ccccc2s1`, the Activity in data set [5] and in [6] was greater than 50% throughout.

On to `CCCCn1cc(CN2C(=O)[C@](O)(c3ccccc3)c3ccccc32)nn1`, for which the pIC50 with SW480 and in the data set on A549 was less than 4.00 in each case. The IC50 at 72 h in [3] was greater than 100 µM.

Regarding `O=C1N(Cc2cn(Cc3ccccc3)nn2)c2ccccc2[C@@]1(O)c1ccc(F)cc1`, the pIC50 in the data set with SW480 was 4.55; with A549 it was 4.14. For the same molecule, the IC50 at 72 h in data set [3] worked out at 50.3 µM.

Consider `O=C1N(Cc2cn(Cc3ccccc3)nn2)c2ccccc2[C@]1(O)c1ccsc1`, for which the figures for the pIC50 in the data set on SW480 and in the data set on A549 were 4.53 and less than 4.00, respectively. For the same molecule, in data set [3], the IC50 at 72 h turned out to be 64 µM.

As for `O=C1N(Cc2cn(Cc3ccccc3)nn2)c2ccccc2[C@@]1(O)c1cccc(O)c1`, the pIC50 with SW480 is 4.50; with A549 it was less than 4.00. Besides, the IC50 at 72 h in data set [3] was found to be 33.7 µM.

In the case of `CC(C)[C@@H]1CC[C@@H](C)C[C@@H]1n1cc(CN2C(=O)C(=O)c3ccccc32)nn1`, the pIC50 with MDA-MB-231 [1] was 5.75; in the data set with MCF7 [2], 5.87; in the data set with SW480 it was 5.05; with A549, 4.27; with MCF-10A [4], 5.97. The outcome in the data set with MDA-MB-231 [7] and in the data set on MCF7 [8] was Active. Also, in data set [3], the IC50 at 72 h amounted to 23.1 µM.

On to `Cc1ccc2c(c1)C(=O)C(=O)N2Cc1cn(Cc2ccccc2)nn1`, for which the pIC50 is 5.62 in the data set on MDA-MB-231 [1]; 5.82 in the data set with MCF7 [2]; 4.58 in the data set on SW480; 4.38 in the data set on A549; 5.81 in the data set on MCF-10A [4]. The outcome in the data set with MDA-MB-231 [7] and in the data set with MCF7 [8] was Active. Besides, in data set [3], the IC50 at 72 h is 26.9 µM.

On to `COc1ccc([C@]2(O)C(=O)N(Cc3cn(Cc4ccccc4)nn3)c3ccccc32)cc1`, for which the figures for the pIC50 in the data set with SW480 and in the data set with A549 were 4.12 and less than 4.00, respectively. In addition, the IC50 at 72 h in data set [3] was greater than 100 µM.

In the case of `O=C1N(Cc2cn(Cc3ccccc3)nn2)c2ccccc2[C@@]1(O)c1ccccc1`, the pIC50 was 4.20 in the data set with SW480 and less than 4.00 with A549. In addition, the IC50 at 72 h in data set [3] was greater than 100 µM.

As to `O=C1N(Cc2cn(Cc3ccccc3)nn2)c2ccccc2[C@]1(O)c1ccc2ccccc2c1`, the values for the pIC50 with SW480 and with A549 were 5.06 and 4.63, respectively. Also, the IC50 at 72 h in data set [3] came to 14 µM.

On to `O=C1N(Cc2cn(Cc3ccccc3)nn2)c2ccccc2[C@@]1(O)c1ccc2ccccc2c1`, for which the pIC50 in the data set with MDA-MB-231 [1] is 5.51; in the data set on MCF7 [2] it was 5.76; with SW480, 5.00; in the data set on A549, 4.55; in the data set on MCF-10A [4], 5.88. Moreover, the result in the data set on MCF-10A [9] and in the data set on MDA-MB-231 [10] was Active. Further, in data set [3], the IC50 at 72 h is 12.4 µM.

`O=C1N(Cc2cn(Cc3ccccc3)nn2)c2ccc(Br)cc2[C@]1(O)c1ccccc1`: the pIC50 is 5.85 with MDA-MB-231 [1]; 5.83 in the data set with MCF7 [2]; 4.54 in the data set on SW480; 4.18 in the data set with A549; 5.99 in the data set with MCF-10A [4]. Moreover, the result with MCF7 [11] and with MDA-MB-231 [10] was Active. For the same molecule, the IC50 at 72 h in data set [3] was determined as 36.1 µM.

Regarding `O=C1N(Cc2cn(Cc3ccccc3)nn2)c2ccccc2[C@]1(O)c1ccc(F)cc1`, the pIC50 with SW480 is 4.49; in the data set with A549 it was 4.11. Besides, the IC50 at 72 h in data set [3] stood at 53.5 µM.

With `CS(=O)(=O)c1ccc2nc(NC(=O)Cn3cc(CN4C(=O)C(=O)c5ccccc54)nn3)sc2c1`, the Activity in data set [5] and in data set [6] was greater than 50% each time.

For the molecule `O=C1C(=O)N(Cc2cn(Cc3ccccc3)nn2)c2ccccc21`, the pIC50 is 5.53 with MDA-MB-231 [1]; 5.86 with MCF7 [2]; 4.49 in the data set with SW480; 4.26 with A549; 5.74 with MCF-10A [4]. Moreover, the result with MDA-MB-231 [7] and with MCF7 [8] was Active. Moreover, in data set [3], the IC50 at 72 h came out at 63.7 µM.

Regarding `CC(C)[C@@H]1CC[C@@H](C)C[C@@H]1n1cc(CN2C(=O)C3(OCCO3)c3ccccc32)nn1`, the pIC50 in the data set with SW480 and with A549 was less than 4.00 each time. Moreover, the IC50 at 72 h in data set [3] was greater than 100 µM.

With `O=C1N(Cc2cn(Cc3ccccc3)nn2)c2ccccc2[C@@]1(O)c1ccsc1`, the pIC50 in the data set on SW480 was 4.20; with A549, 4.01. Moreover, the IC50 at 72 h in data set [3] was found to be 46.4 µM.

For the molecule `O=C1N(Cc2cn(Cc3ccccc3)nn2)c2ccccc2[C@]1(O)c1ccccc1`, the pIC50 was 4.12 in the data set on SW480 and less than 4.00 in the data set on A549. Besides, the IC50 at 72 h in [3] was greater than 100 µM.

For `Cc1ccc2nc(NC(=O)Cn3cc(CN4C(=O)C(=O)c5ccccc54)nn3)sc2c1`, the Activity in data set [5] and in data set [6] was greater than 50% throughout.

On to `CCCCn1cc(CN2C(=O)[C@@](O)(c3ccccc3)c3ccccc32)nn1`, for which the pIC50 in the data set with SW480 and in the data set on A549 was less than 4.00 each time. Further, the IC50 at 72 h in data set [3] was greater than 100 µM.
